ChEMBL document CHEMBL4145466, “Design, synthesis, and biological evaluation of novel combretastatin A-4 thio derivatives as microtubule targeting agents” (Eur J Med Chem, 2018)
Activity calls are given as the source filed them. No cut-off for these calls is given here.

Legend:
[1] = test system: MCF7; assay: Cell cycle arrest in human MCF7 cells assessed as accumulation of cells at G2/M phase at 0.1 to 1 uM after 24 hrs by propidium iodide staining-based FACS analysis; type: functional
How it was run: (§1)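 Cells were seeded at 5 × 10^5 per well in DMEM with 10% FBS and left overnight, then exposed to 0.1, 0.5 or 1 µM for 24 h. DMSO served as the negative control and 50 nM camptothecin as the positive control. Cells were trypsinized, fixed in 70% ethanol for 30 min at 4 °C, stained with 50 µg/mL PI plus 100 µg/mL RNase A for 30 min in the dark, and analysed by flow cytometry. Results are mean ± SD of three experiments, compared by ANOVA with Dunnett's test.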

[2] = test system: A-431; assay: Cytotoxicity against human A431 cells after 48 hrs by MTT assay; type: functional, cell-based; conditions: A-431, 48 h
How it was run: (§2)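 Cells in DMEM with 10% FBS were plated at 2 × 10^4 per well and left overnight, then treated for 48 h at 0.6–20 µM (six concentrations) from 10 mM DMSO stocks. MTT was added for 2 h, and formazan was dissolved in DMSO and read at 570 nm. Viability was expressed as % of control, with IC50 taken from dose-response curves. Results are mean ± SD of three independent experiments.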

[3] = test system: MCF7; assay: Cytotoxicity against human MCF7 cells after 48 hrs by MTT assay; type: functional, cell-based; conditions: MCF7, 48 h; how it was run: as §2
[4] = test system: MDA-MB-231; assay: Cytotoxicity against human MDA-MB-231 cells after 48 hrs by MTT assay; type: functional, cell-based; conditions: MDA-MB-231, 48 h; how it was run: as §2
[5] = test system: HaCaT; assay: Cytotoxicity against human HaCaT cells after 48 hrs by MTT assay; type: cell-based; how it was run: as §2
[6] = Cytotoxicity against human CCD39Lu cells after 48 hrs by MTT assay; type: cell-based; how it was run: as §2
[7] = Inhibition of porcine tubulin polymerization after 1 hr by spectrophotometric analysis; design: species or system Sus scrofa
How it was run: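 Polymerization was started by shifting from 4 °C to 37 °C, and absorbance was followed at 37 °C for 60 min. The vehicle served as control.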

[8] = test system: A-431; assay: Cell cycle arrest in human A431 cells assessed as accumulation of cells at G2/M phase at 0.1 to 1 uM after 24 hrs by propidium iodide staining-based FACS analysis; type: functional; how it was run: as §1
[9] = molecular target: T1, Tubulin (Homo sapiens) (UniProt P68371+Q9H4B7+P0DPH7+P68366+Q13509+Q71U36+P04350+Q3ZCM7+P07437+P68363+Q9BQE3+Q6PEY2+Q13885+Q9BVA1+Q9BUF5); assay: Inhibition of tubulin polymerization in human HeLa cells assessed as micronuclei formation at 1 uM after 24 hrs by ELISA; type: cell-based
[10] = molecular target: T1, Tubulin (Homo sapiens); assay: Inhibition of tubulin polymerization in human MDA-MB-231 cells assessed as micronuclei formation at 1 uM after 24 hrs by Hoechst 33258/FITC staining-based flow cytometric analysis; type: cell-based
[11] = test system: MDA-MB-231; assay: Induction of apoptosis in human MDA-MB-231 cells after 24 hrs by FITC Annexin V/propidium iodide staining-based FACScan flow cytometric analysis; type: functional, cell-based
How it was run: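 After 24 h of compound exposure, 1 × 10^6 cells were labelled with annexin V-FITC and PI for 15 min at 25 °C in the dark. They were read on a FACScan with 488 nm excitation, detecting FITC at 525 nm and PI at 620 nm. Results are mean ± SD of three independent experiments, with Dunnett's test against control.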

[12] = test system: HeLa; assay: Induction of apoptosis in human HeLa cells assessed as increase in histone-associated DNA fragments in mononucleosomes at 0.1 uM after 24 hrs by ELISA; type: functional, cell-based
How it was run: (§3)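 Cells (2 × 10^4) were incubated for 24 h at 0.1, 0.5 or 1 µM, lysed and centrifuged. Supernatants went onto a streptavidin plate with anti-histone-biotin and anti-DNA-peroxidase for 2 h, followed by ABTS for 30 min and a reading at 405 nm. Nucleosome content was expressed as an enrichment factor, as mean ± SD of three experiments.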

[13] = test system: SK-OV-3; assay: Induction of apoptosis in human SKOV3 cells assessed as increase in histone-associated DNA fragments in mononucleosomes at 0.1 uM after 24 hrs by ELISA; type: functional, cell-based; how it was run: as §3
[14] = test system: A-431; assay: Induction of apoptosis in human A431 cells assessed as increase in histone-associated DNA fragments in oligonucleosomes at 0.1 uM after 24 hrs by ELISA; type: functional, cell-based; how it was run: as §3
[15] = test system: HeLa; assay: Induction of apoptosis in human HeLa cells assessed as increase in histone-associated DNA fragments in oligonucleosomes at 0.1 uM after 24 hrs by ELISA; type: functional, cell-based; how it was run: as §3
[16] = test system: MCF7; assay: Induction of apoptosis in human MCF7 cells assessed as increase in histone-associated DNA fragments in oligonucleosomes at 0.1 uM after 24 hrs by ELISA; type: functional, cell-based; how it was run: as §3
[17] = molecular target: T1, Tubulin (Homo sapiens); assay: Inhibition of tubulin polymerization in human MCF7 cells assessed as perturbation in cytoskeleton structure at 1 uM after 24 hrs by ELISA; type: cell-based
[18] = molecular target: T1, Tubulin (Homo sapiens); assay: Inhibition of tubulin polymerization in human A431 cells assessed as perturbation in cytoskeleton structure at 1 uM after 24 hrs by Hoechst 33258/FITC staining-based flow cytometric analysis; type: cell-based
[19] = test system: HeLa; assay: Cell cycle arrest in human HeLa cells assessed as accumulation of cells at G2/M phase at 0.1 to 1 uM after 24 hrs by propidium iodide staining-based FACS analysis; type: functional; how it was run: as §1
[20] = molecular target: T1, Tubulin (Homo sapiens); assay: Inhibition of tubulin polymerization in human MCF7 cells assessed as chromatin condensation at 1 uM after 24 hrs by Hoechst 33258 staining-based fluorescence microscopic analysis; type: cell-based
How it was run: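 Cells seeded at 12.5 × 10^4 per well and exposed to 1 µM compound for 24 h. Nuclei were stained with Hoechst 33258 (10 µg/mL, 30 min, 37 °C), then fixed in 4% formaldehyde/PBS (15 min, RT). Cells were permeabilized with 1% Triton X-100, blocked with 2% BSA/PBS for 1 h, and incubated with anti-α-tubulin-FITC (1:50) overnight at 4 °C. Imaged by fluorescence microscopy.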

[21] = test system: HaCaT; assay: Induction of apoptosis in human HaCaT cells assessed as increase in histone-associated DNA fragments in mononucleosomes after 24 hrs by ELISA; type: cell-based; how it was run: as §3
[22] = test system: HeLa; assay: Induction of apoptosis in human HeLa cells assessed as increase in histone-associated DNA fragments in mononucleosomes after 24 hrs by ELISA; type: functional, cell-based; how it was run: as §3
[23] = test system: SK-OV-3; assay: Induction of apoptosis in human SKOV3 cells assessed as increase in histone-associated DNA fragments in mononucleosomes after 24 hrs by ELISA; type: functional, cell-based; how it was run: as §3
[24] = test system: HaCaT; assay: Induction of apoptosis in human HaCaT cells assessed as increase in histone-associated DNA fragments in oligonucleosomes after 24 hrs by ELISA; type: cell-based; how it was run: as §3
[25] = test system: HeLa; assay: Induction of apoptosis in human HeLa cells assessed as increase in histone-associated DNA fragments in oligonucleosomes after 24 hrs by ELISA; type: functional, cell-based; how it was run: as §3
[26] = test system: SK-OV-3; assay: Induction of apoptosis in human SKOV3 cells assessed as increase in histone-associated DNA fragments in oligonucleosomes after 24 hrs by ELISA; type: functional, cell-based; how it was run: as §3

IC50 [7] | inhibition [17] | inhibition [18] | SMILES | Activity [1] | IC50 [2] | IC50 [3] | IC50 [4] | IC50 [5] | IC50 [6] | Activity [8] | inhibition [9] | inhibition [10] | Activity [11] | other results
1050 nM | Active | Active | COc1ccc(-c2ocnc2-c2cc(OC)c(SC)c(OC)c2)cc1O | Active | 250 nM | 450 nM | 710 nM | 320 nM | > 20000 nM | Active | Active | Active | Dose-dependent effect | Activity [12]: Active; Activity [13]: Active; Activity [14]: Active; Activity [15]: Active; Activity [16]: Active
850 nM | Active | Active | COc1ccc(-c2ocnc2-c2cc(Br)c(OC)c(OC)c2)cc1SC | Active | 430 nM | 2780 nM | 920 nM | 520 nM | > 20000 nM | Active | Active | Active | Dose-dependent effect | Activity [19]: Dose-dependent effect; inhibition [20]: Active; Activity [21]: Dose-dependent effect; Activity [22]: Dose-dependent effect; Activity [23]: Dose-dependent effect; Activity [24]: Dose-dependent effect; Activity [25]: Dose-dependent effect; Activity [26]: Dose-dependent effect
